The values that follow come from ChEMBL document CHEMBL1944502, “Efficient synthesis and anti-enteroviral activity of 9-arylpurines” (Eur J Med Chem, 2012).

Molecules are shown by their SMILES.

The nature of data set [1]: Antiviral activity against Coxsackievirus B3 Nancy infected in african green monkey Vero cells assessed as inhibition of virus-induced cell death after 3 days by spectrophotometry based MTS/PMS assay. To be noted: Enterovirus B, 72 h. In kind it is functional, Coxsackievirus B3 (strain Nancy). A digest of the protocol:
(§1)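 Infected cells in 96-well plates received serial compound dilutions plus 100 CCID50 of virus. They were incubated 3 days, until full CPE appeared in untreated virus controls, at 37 °C (35 °C for rhinovirus 14). Viability was read by MTS/PMS at OD 498 nm and converted to % of controls. EC50 was obtained by linear interpolation. Runs were at least triplicate, with microscopic confirmation.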

Data set [2] can be described thus: Cytotoxicity against African green monkey Vero cells after 3 days by spectrophotometry based MTS/PMS assay. Particulars: chlorocebus sabaeus. The format is cell-based. Put shortly: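 Uninfected Vero cultures were handled as in the antiviral set-up: serial compound dilutions for 3 days. Overall metabolism was read by MTS/PMS, and raw values were converted to % of controls. CC50 (50% inhibition of cell metabolism) was obtained by linear interpolation. Each experiment was repeated at least three times.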

Data set [3] relates to Vero. As to the kind of experiment: Cytotoxicity against Coxsackievirus B3 Nancy infected African green monkey Vero cells assessed as change in cell morphology at EC50 after 3 days by microscopic analysis. The format is cell-based. Particulars: chlorocebus sabaeus, 72 h. Put shortly:
(§2)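 Infected, compound-treated wells were inspected microscopically after the 3-day antiviral incubation. The check looked for virus-induced CPE and for compound-induced alteration of cell morphology, compared with uninfected, untreated control cells.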

The test system of data set [4] is Poliovirus 1. As to the kind of experiment: Antiviral activity against Poliovirus type 1 Sabin infected in BGM cells assessed as inhibition of virus-induced cell death after 3 days by spectrophotometry based MTS/PMS assay. The format is functional. To be noted: Enterovirus C, 72 h.
A short description of data set [5]: Antiviral activity against Echovirus 11 Gregory infected in BGM cells assessed as inhibition of virus-induced cell death after 3 days by spectrophotometry based MTS/PMS assay. The format is functional, Echovirus 11 (strain Gregory). To be noted: Enterovirus B, 72 h. A digest of the protocol:
as §1

The test system of data set [6] is Coxsackievirus B4. Put plainly: Antiviral activity against Coxsackievirus B4 E2 Edwards infected in african green monkey Vero cells assessed as inhibition of virus-induced cytopathogenicity after 3 days by spectrophotometry based MTS/PMS assay. The format is functional, organism-based. Particulars: Enterovirus B, 72 h. A digest of the protocol:
as §1
On the technique in general: Protection from cytopathic effect is a common read-out in antiviral testing.

For data set [7], the system named is rhinovirus B14. As to the kind of experiment: Antiviral activity against Human rhinovirus 14 infected in human HeLa cells assessed as inhibition of virus-induced cytopathogenicity after 3 days by spectrophotometry based MTS/PMS assay. In kind it is functional, organism-based. Particulars: Rhinovirus B, 72 h. A digest of the protocol: as §1
Data set [8] is described as follows: Antiviral activity against drug-resistant Coxsackievirus B3 Nancy infected in african green monkey Vero cells assessed as inhibition of virus-induced cell death after 3 days by spectrophotometry based MTS/PMS assay. In kind it is functional, Coxsackievirus B3 (strain Nancy). To be noted: Enterovirus B, 72 h.
The test system of data set [9] is Vero. Put plainly: Cytotoxicity against Coxsackievirus B4 E2 Edwards infected african green monkey Vero cells assessed as change in cell morphology at EC50 after 3 days by microscopic analysis. The format is cell-based. Particulars: chlorocebus sabaeus, 72 h. Put shortly:
as §2

Data set [10] in a line: Antiviral activity against Enterovirus 71 BRCR infected in human RD cells assessed as inhibition of virus-induced cell death after 3 days by spectrophotometry based MTS/PMS assay. The format is functional, Human enterovirus 71 (strain BRCR). To be noted: Enterovirus A, 72 h. A digest of the protocol: as §1
Data set [11] is described as follows: Cytotoxicity against Echovirus 11 Gregory infected BGM cells assessed as change in cell morphology at EC50 after 3 days by microscopic analysis. In kind it is cell-based. To be noted: chlorocebus aethiops, 72 h. Put shortly: as §2

What is called EC50 is the concentration at which the effect is half-maximal. As usually defined, the CC50 is the concentration at which the toxic effect on the cells reaches its halfway point. By EC90 is commonly meant the concentration at which the effect reaches the 90% level.

Regarding `CN(C)c1ccc(-n2cnc3c(Cl)ncnc32)cc1`, in data set [1], the EC50 was 6.3 µM. For the same compound, the CC50 at 72 h in [2] is greater than 100 µM. In addition, the Activity entry in [3] is “Non-toxic”.

Take `Cc1nc(Cl)c2ncn(-c3ccc(N(C)C)cc3)c2n1`: in [1], the EC50 turned out to be 11 µM. The CC50 at 72 h in data set [2] was greater than 100 µM. Besides, the Activity entry in [3] is given as “Non-toxic”.

Regarding `O=C1OCCN1c1cccc(-n2cnc3c(Cl)ncnc32)c1`, in data set [1], the EC50 stood at 33.7 µM and the EC90 turned out to be 47.5 µM. In addition, in [2], the CC50 at 72 h was greater than 200 µM. For the same compound, the Activity result in data set [3] was “Non-toxic”.

`CC(=O)c1cccc(-n2cnc3c(Cl)ncnc32)c1` came in with a CC50 at 72 h in [2] greater than 100 µM. Also, the EC50 in [4] was greater than 100 µM; in data set [5], 21.6 µM; in [6], 28.8 µM; in [7], greater than 100 µM; in data set [8], greater than 100 µM. Also, the Activity entry in data set [3] and in [9] was “Non-toxic” throughout.

Regarding `CC(C)S(=O)(=O)n1c(N)nc2ccc(/C(=N/O)c3ccccc3)cc21` [ENVIROXIME], the CC50 at 72 h in [2] is greater than 100 µM. Besides, the EC50 in data set [8] was found to be 1.3 µM. The Activity result in data set [3] is listed as “Non-toxic”.

On to `CCN(CC)c1cccc(-n2cnc3c(Cl)ncnc32)c1`, for which, in data set [1], the EC50 is 15 µM and the EC90 stood at 23 µM. The CC50 at 72 h in data set [2] was greater than 100 µM. For the same compound, the Activity entry in data set [3] was “Non-toxic”.

As to `O=C1OCCN1c1cccc(-n2c(=O)[nH]c3c(Cl)ncnc32)c1`, the EC50 was 8.9 µM in data set [1]; greater than 151 µM in [4]; greater than 151 µM in data set [10]; 86.9 µM in data set [5]; 24.1 µM in [6]; greater than 100 µM in [7]. The EC90 in data set [1] came out at 15.3 µM. This compound registered a CC50 at 72 h in data set [2] greater than 200 µM. The Activity entry in data set [3] and in data set [9] was “Non-toxic” each time.

Consider `CC(=O)Nc1cccc(-n2cnc3c(Cl)ncnc32)c1`, for which the EC50 is 18.5 µM in data set [1]; greater than 174 µM in data set [4]; greater than 174 µM in [10]; 20.8 µM in [5]; 12.1 µM in [6]; greater than 100 µM in data set [7]. In addition, the EC50 in [8] was greater than 50 µM. The EC90 in data set [1] is 24.2 µM. The CC50 at 72 h in data set [2] was greater than 174 µM. In addition, the Activity entry in data set [11] and in [9] was “Non-toxic” throughout.

Consider `Cc1nc(Cl)c2nc(OC(=O)Oc3ccccc3)n(-c3cccc(N(C)C)c3)c2n1`, for which, in [1], the EC50 was 13.6 µM and the EC90 is 14.8 µM. The compound further returned a CC50 at 72 h in data set [2] of 75.9 µM.

Regarding `CN(C)c1cccc(-n2c(=O)[nH]c3c(Cl)ncnc32)c1`, in data set [1], the EC50 was 16 µM and the EC90 amounted to 26 µM. This compound yielded a CC50 at 72 h in data set [2] greater than 100 µM. Besides, the Activity entry in data set [3] is “Non-toxic”.

On to `Cc1nc(Cl)c2ncn(-c3cccc(N(C)C)c3)c2n1`, for which, in [1], the EC50 came out at 12 µM and the EC90 is 28 µM. In [2], this compound gave a CC50 at 72 h greater than 100 µM. Besides, the Activity entry in data set [3] is “Non-toxic”.

Regarding `CC(=O)N(C)c1cccc(-n2cnc3c(Cl)ncnc32)c1`, the EC50 in data set [1] was 7.8 µM. This compound also showed a CC50 at 72 h in data set [2] greater than 100 µM. The Activity result in data set [3] is given as “Non-toxic”.

Consider `Cc1nc(Cl)c2ncn(-c3cccc(N4CCOC4=O)c3)c2n1`, for which, in [1], the EC50 came out at 10.6 µM and the EC90 is 15.6 µM. Besides, the half-maximal cytotoxic concentration (CC50) at 72 h in data set [2] is greater than 200 µM. Besides, in [3], the Activity result is reported as “Non-toxic”.

Take `CN(C)c1cccc(-n2cnc3c(Cl)ncnc32)c1`: the EC50 is 3.8 µM in [1]; greater than 100 µM in [4]; greater than 100 µM in data set [10]; 12.5 µM in [5]; 6.9 µM in [6]; greater than 100 µM in [7]. In data set [8], the EC50 was greater than 100 µM. Further, in data set [1], the EC90 was 5 µM. Also, the CC50 at 72 h in data set [2] was greater than 100 µM. Also, the Activity result in [3] and in [9] was “Non-toxic” in each case.

As for `Cc1nc(Cl)c2[nH]c(=O)n(-c3cccc(N(C)C)c3)c2n1`, in data set [1], the EC50 worked out at 10 µM and the EC90 was 15 µM. In data set [2], this compound registered a half-maximal cytotoxic concentration (CC50) at 72 h greater than 100 µM. In addition, the Activity result in data set [3] is “Non-toxic”.

The compound `CC(=O)c1cccc(-n2c(=O)[nH]c3c(Cl)nc(C)nc32)c1` came in with a CC50 at 72 h in data set [2] greater than 100 µM. Moreover, the Activity result in data set [3] is reported as “Non-toxic”.

For the compound `CCOC(=O)Oc1nc2c(Cl)nc(C)nc2n1-c1cccc(N(C)C)c1`, in data set [1], the EC50 worked out at 12.6 µM and the EC90 was determined as 19.9 µM. The CC50 at 72 h in [2] worked out at 131 µM. Also, the Activity entry in data set [3] is “Non-toxic”.

As for `CCOc1ncnc2c1ncn2-c1cccc(NCCO)c1`, in data set [1], the EC50 is greater than 200 µM and the EC90 is greater than 200 µM. Besides, the CC50 at 72 h in [2] was greater than 200 µM.

The compound `Cc1nc(Cl)c2ncn(-c3cccc(C(C)(C)O)c3)c2n1` had a CC50 at 72 h in data set [2] greater than 100 µM. Moreover, the Activity entry in data set [3] is reported as “Non-toxic”.

On to `CCN(CC)c1cccc(-n2cnc3c(Cl)nc(C)nc32)c1`, for which, in [1], the EC50 was 10 µM and the EC90 turned out to be 15 µM. Moreover, in [2], the CC50 at 72 h is greater than 100 µM. Also, the Activity entry in data set [3] is “Non-toxic”.

Take `CC(=O)N(CC1CC1)c1cccc(-n2cnc3c(Cl)nc(C)nc32)c1`: in data set [1], the EC50 was 34.5 µM and the concentration for an effect of 90% (EC90) was found to be 52.3 µM. Moreover, the CC50 at 72 h in data set [2] was greater than 200 µM. Further, the Activity result in [3] is on record as “Non-toxic”.

Compound `Fc1cccc(F)c1[C@@H]1SCc2nc3cc(C(F)(F)F)ccc3n21` came in with a CC50 at 72 h in data set [2] greater than 100 µM. In addition, the Activity entry in [3] was “Non-toxic”.

Consider `CCN(C(C)=O)c1cccc(-n2cnc3c(Cl)nc(C)nc32)c1`, for which, in [1], the EC50 was 6.1 µM and the EC90 came out at 10.9 µM. The same compound registered a CC50 at 72 h in data set [2] greater than 200 µM. Also, the Activity entry in data set [3] is “Non-toxic”.

In the case of `CC(=O)N(C)c1cccc(-n2cnc3c(Cl)nc(C)nc32)c1`, the EC50 is 6.1 µM in data set [1]; greater than 158 µM in [4]; greater than 158 µM in data set [10]; 20 µM in data set [5]; 13 µM in [6]; greater than 100 µM in [7]. Moreover, the EC50 in [8] was greater than 50 µM. In addition, in data set [1], the EC90 worked out at 8.3 µM. The compound further displayed a cytotoxic concentration (CC50) at 72 h in data set [2] of 307 µM. Further, the Activity entry in data set [11], in [3] and in data set [9] was “Non-toxic” each time.

For the compound `Cc1nc(Cl)c2[nH]c(=O)n(-c3cccc(N4CCOC4=O)c3)c2n1`, in data set [1], the EC50 was 25.4 µM and the EC90 stood at 33.5 µM. In data set [2], the CC50 at 72 h is greater than 200 µM. In [3], the Activity entry is given as “Non-toxic”.

`Cc1nc(Cl)c2c(n1)n(-c1cccc(N(C)C)c1)c(=O)n2C`: in [1], the EC50 turned out to be 11.3 µM and the EC90 stood at 18.2 µM. The compound also displayed a CC50 at 72 h in data set [2] greater than 200 µM. Besides, in data set [3], the Activity result is recorded as “Non-toxic”.

`CC(=O)Nc1cccc(-n2cnc3c(Cl)nc(C)nc32)c1`: in data set [1], the EC50 came out at 11.8 µM and the EC90 amounted to 17.5 µM. The 50% cytotoxic concentration (CC50) at 72 h in [2] is greater than 200 µM. The Activity result in data set [3] was “Non-toxic”.
